Test results published in ChEMBL document CHEMBL1671787, “2-Aminothiazoles as therapeutic leads for prion diseases” (J Med Chem, 2011).

Experiments:
[1] = Antiprion activity against PrPsc infected in dividing mouse ScN2a-cl3 cells assessed as reduction in prion load after 5 days by ELISA; type: cell-based; details: N2a-cl3, 120 h
Method in brief: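 ScN2a (RML-infected N2a) cells seeded at 40,000 cells/well in MEM with 10% FBS, GlutaMax, 500 µg/mL geneticin. Compounds added 4 h after seeding, 0.5% final DMSO. Incubated 5 days at 37 °C, 5% CO2. Lysates captured on D18-coated ELISA plates overnight at 4 °C, then HRP-D13 antibody 1 h. EC50 is the mean of three determinations.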

Brain [2] = experiment: Drug uptake in FVB mouse brain at 130 mg/kg/day, po administered as part of liquid diet for 3 days; type: ADME, organism-based; parameters: route oral; details: in vivo, 72 h
Method in brief: (§1)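 Wild-type FVB mice (~25 g), three per dose group sharing a cage. Compound was dissolved in PEG400 and diluted into a liquid diet of homogenized rodent feed, cocoa and water. Diet given ad libitum for 3 days; daily dose estimated from ~20 mL/day intake. Doses were 0, 40, 80, 130 or 210 mg/kg/day. After CO2 euthanasia, brain was homogenized with four-fold water and measured by LC-MS.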

Liver microsomes = experiment: Metabolic stability in rat liver microsomes assessed as half life by LC-MS/MS analysis; type: ADME, Microsome
Method in brief: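 Compound at 1 µM final (0.6% acetonitrile, 0.01% DMSO) in PBS pH 7.4. Incubated with rat hepatic microsomes (~0.3 mg/mL), 1 mM NADPH and 4 mM UDPGA or PBS at 37 °C. Samples taken at 0, 1, 10, 30 and 60 min and quenched in acetonitrile with carbamazepine internal standard. Remaining parent measured by LCMS; duplicate incubations. Midazolam and 4-nitrophenol served as controls.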

MDCK [3] = experiment: Permeability across apical to basolateral side MDR1-expressing MDCK cells; type: ADME, cell-based, Canis lupus familiaris; details: dog
Method in brief: (§2)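 MDR1-MDCK monolayers grown 5–10 days on 1 µm filters. Compound at 10 µM in HBSS pH 7.4 with 25 mM HEPES and 0.05% PS80, added to the apical or basolateral donor chamber. Receiver samples taken every 20 min and quantified by HPLC/UV/MS. Permeability coefficients calculated per interval and averaged; run in duplicate.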

MDCK [4] = experiment: Permeability across basolateral to apical side MDR1-expressing MDCK cells; type: ADME, cell-based, Canis lupus familiaris; details: dog; method in brief: as §2
Brain [5] = experiment: Drug uptake in FVB mouse brain at 40 to 210 mg/kg/day, po administered as part of liquid diet for 3 days; type: ADME, organism-based; parameters: route oral; details: in vivo, 72 h; method in brief: as §1
Nucleic Acid = experiment: Ratio of drug level in FVB mouse to EC50 for PrPsc
Method in brief: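 Brain (and plasma) levels in wild-type FVB mice given 0, 40, 80, 130 or 210 mg/kg/day for 3 days in liquid rodent diet (PEG400 stock diluted with feed, cocoa, water), 3 mice per dose. At an arbitrary point after feeding (pseudo steady-state), brain homogenised and assayed by LC-MS. Levels set against the mean EC50 from 3 determinations in ScN2a-cl3 cells (5-day PrPSc ELISA).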

| SMILES | EC50 [1] | also measured |
| --- | --- | --- |
| COc1ccc(Nc2nc(-c3cc(-c4ccccc4)no3)cs2)nc1 | 230 nM | – |
| COc1ccc(-c2csc(Nc3ccc4ccccc4c3)n2)cc1OC | 390 nM | – |
| COc1ccccc1-c1csc(Nc2ccc(C)cn2)n1 | > 29000 nM | – |
| COc1ccc(-c2csc(Nc3cc4ccccc4cn3)n2)cc1 | 340 nM | – |
| c1ccc(-c2cc(-c3csc(Nc4ccncc4)n3)on2)cc1 | 4420 nM | – |
| c1ccc(-c2csc(Nc3cc4ccccc4cn3)n2)cc1 | 3080 nM | – |
| COc1ccc(-c2csc(Nc3cccc(C)n3)n2)cc1OC | 3010 nM | – |
| Cc1ccc(Nc2nc(-c3cc(-c4ccccc4)no3)cs2)nc1 | 940 nM | Drug uptake (Brain [2]): Active; t1/2 (Liver microsomes): 151 min; permeability (MDCK [3]): 6.8 ×10⁻⁶ cm/s; permeability (MDCK [4]): 8.3 ×10⁻⁶ cm/s; Drug uptake (Brain [5]): Active; Ratio (Nucleic Acid): 25 |
| Cc1ccc(Nc2nc(-c3ccc(-c4ccccn4)s3)cs2)nc1 | 1230 nM | – |
| COc1ccc(-c2csc(Nc3ccc(C(F)(F)F)cn3)n2)cc1OC | 2530 nM | t1/2 (Liver microsomes): 150 min; permeability (MDCK [3]): 9.4 ×10⁻⁶ cm/s; permeability (MDCK [4]): 8.7 ×10⁻⁶ cm/s |
| Cc1cccc(Nc2nc(-c3cc(-c4ccccc4)no3)cs2)n1 | 820 nM | – |
| COc1ccc(-c2csc(Nc3cnccn3)n2)cc1OC | 15600 nM | – |
| COc1ccc(-c2csc(Nc3ccc(C)cn3)n2)cc1OC | 790 nM | – |
| Cc1ccc(Nc2nc(C)cs2)nc1 | > 32000 nM | – |
| c1ccc(-c2cc(-c3csc(Nc4ccccn4)n3)on2)cc1 | 600 nM | – |
| COc1ccc(-c2csc(Nc3cc4ccccc4cn3)n2)cc1OC | – | t1/2 (Liver microsomes): 83 min |
| Cc1ccc(Nc2nc(-c3c(-c4ccccc4)noc3C)cs2)nc1 | > 26000 nM | t1/2 (Liver microsomes): 19 min; permeability (MDCK [3]): 11.2 ×10⁻⁶ cm/s; permeability (MDCK [4]): 8.6 ×10⁻⁶ cm/s |
| c1ccc2cc(Nc3nc(-c4ccncc4)cs3)ncc2c1 | 310 nM | – |
| COc1ccc(-c2csc(N(C(C)=O)c3cc4ccccc4cn3)n2)cc1OC | 81 nM | – |
| c1ccc(-c2ccc(-c3csc(Nc4cc5ccccc5cn4)n3)s2)nc1 | 2010 nM | – |
| COc1ccc(NC(=O)c2csc(Nc3ccc(C)cn3)n2)cc1OC | 2440 nM | – |
| COc1ccc(-c2csc(NC(=O)c3cc4ccccc4cn3)n2)cc1OC | 8180 nM | – |

| SMILES | EC50 [1] | also measured |
| --- | --- | --- |
| Cc1ccc(Nc2nc(-c3ccccc3)cs2)nc1 | 7880 nM | t1/2 (Liver microsomes): 10 min |
| FC(F)(F)Oc1ccc(-c2csc(Nc3cc4ccccc4cn3)n2)cc1 | > 32000 nM | – |
| Cc1ccc(Nc2nc(-c3ccncc3)cs2)nc1 | 1570 nM | t1/2 (Liver microsomes): 20 min; permeability (MDCK [3]): 32.6 ×10⁻⁶ cm/s; permeability (MDCK [4]): 42.3 ×10⁻⁶ cm/s |
| COc1ccc(-c2csc(Nc3ncccc3C)n2)cc1OC | 7290 nM | – |
| COc1ccc(-c2csc(Nc3ncccn3)n2)cc1OC | 3930 nM | – |
| Cc1csc(Nc2cc3ccccc3cn2)n1 | > 32000 nM | – |
| COc1ccc(-c2csc(Nc3cc(C)ccn3)n2)cc1OC | 1000 nM | – |
| COc1ccc(-c2csc(Nc3ccc4ccccc4n3)n2)cc1OC | 430 nM | t1/2 (Liver microsomes): 69 min; permeability (MDCK [3]): 9.2 ×10⁻⁶ cm/s; permeability (MDCK [4]): 8.9 ×10⁻⁶ cm/s |
| COc1ccc(-c2csc(Nc3cccc4ccccc34)n2)cc1OC | > 32000 nM | – |
| COc1ccc(-c2csc(C(=O)Nc3cc4ccccc4cn3)n2)cc1OC | > 10000 nM | – |
| CNc1nc(-c2ccc(OC)c(OC)c2)cs1 | > 32000 nM | – |
| COc1ccnc(Nc2nc(-c3cc(-c4ccccc4)no3)cs2)c1 | 250 nM | – |
| COc1cc2c(cc1OC)-c1nc(Nc3ccc(C)cn3)sc1C2 | 5590 nM | – |
| COc1ccc(Nc2nc(-c3ccc(OC)c(OC)c3)cs2)nc1 | – | t1/2 (Liver microsomes): 45 min |
| COc1ccc(-c2csc(Nc3ccc(C)cn3)n2)cc1 | 3030 nM | – |
| Cc1ccnc(Nc2nc(-c3cc(-c4ccccc4)no3)cs2)c1 | 1270 nM | – |
| FC(F)(F)c1csc(Nc2cc3ccccc3cn2)n1 | 8660 nM | – |
| COc1ccc(-c2csc(N(C)c3cc4ccccc4cn3)n2)cc1OC | 140 nM | – |
| Cc1ccc(Nc2nc(-c3ccccn3)cs2)nc1 | 860 nM | – |
| Cc1ccc(Nc2nc3c(s2)Cc2ccccc2-3)nc1 | 2440 nM | – |
| c1ccc(-c2cc(-c3csc(Nc4cc5ccccc5cn4)n3)on2)cc1 | 800 nM | – |
